ChEMBL document CHEMBL1240487, “Discovery of a potent, selective, and orally bioavailable pyridinyl-pyrimidine phthalazine aurora kinase inhibitor” (J Med Chem, 2010)
In brackets after ≈: the same amount, converted by molar mass. Activity calls are given as the source filed them. The rule behind the calls is not given here.

Tests used:
[1] = Clearance in Sprague-Dawley rat at 0.5 mg/kg, iv and 2 mg/kg, po; assay type: ADME, organism-based; details: in vivo
[2] = target: Insulin-like growth factor 1 receptor (Homo sapiens, UniProt P08069); test: Inhibition of IGFR1 by HTRF assay
Sequence of Insulin-like growth factor 1 receptor (P08069 31-736 limits assumed): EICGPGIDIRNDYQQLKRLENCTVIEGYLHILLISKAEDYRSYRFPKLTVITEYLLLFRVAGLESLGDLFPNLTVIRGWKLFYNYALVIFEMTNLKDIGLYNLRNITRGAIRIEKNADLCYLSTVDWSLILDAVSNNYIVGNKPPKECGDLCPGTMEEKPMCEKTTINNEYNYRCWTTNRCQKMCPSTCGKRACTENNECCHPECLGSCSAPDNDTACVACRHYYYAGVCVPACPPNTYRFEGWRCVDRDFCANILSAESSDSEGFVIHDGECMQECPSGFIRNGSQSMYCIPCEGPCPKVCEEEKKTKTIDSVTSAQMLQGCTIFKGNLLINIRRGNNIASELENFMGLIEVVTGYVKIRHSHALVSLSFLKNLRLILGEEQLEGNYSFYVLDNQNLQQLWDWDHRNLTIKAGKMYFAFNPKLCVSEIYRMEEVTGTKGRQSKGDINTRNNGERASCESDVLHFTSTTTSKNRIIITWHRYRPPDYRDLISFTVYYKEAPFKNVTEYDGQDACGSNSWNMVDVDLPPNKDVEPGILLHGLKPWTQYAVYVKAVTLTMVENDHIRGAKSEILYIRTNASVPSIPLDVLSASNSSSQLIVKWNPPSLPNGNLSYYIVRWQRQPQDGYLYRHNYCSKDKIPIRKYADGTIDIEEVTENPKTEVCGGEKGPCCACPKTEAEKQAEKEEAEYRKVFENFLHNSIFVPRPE
Sequence of Insulin-like growth factor 1 receptor (P08069 741-1367 limits assumed): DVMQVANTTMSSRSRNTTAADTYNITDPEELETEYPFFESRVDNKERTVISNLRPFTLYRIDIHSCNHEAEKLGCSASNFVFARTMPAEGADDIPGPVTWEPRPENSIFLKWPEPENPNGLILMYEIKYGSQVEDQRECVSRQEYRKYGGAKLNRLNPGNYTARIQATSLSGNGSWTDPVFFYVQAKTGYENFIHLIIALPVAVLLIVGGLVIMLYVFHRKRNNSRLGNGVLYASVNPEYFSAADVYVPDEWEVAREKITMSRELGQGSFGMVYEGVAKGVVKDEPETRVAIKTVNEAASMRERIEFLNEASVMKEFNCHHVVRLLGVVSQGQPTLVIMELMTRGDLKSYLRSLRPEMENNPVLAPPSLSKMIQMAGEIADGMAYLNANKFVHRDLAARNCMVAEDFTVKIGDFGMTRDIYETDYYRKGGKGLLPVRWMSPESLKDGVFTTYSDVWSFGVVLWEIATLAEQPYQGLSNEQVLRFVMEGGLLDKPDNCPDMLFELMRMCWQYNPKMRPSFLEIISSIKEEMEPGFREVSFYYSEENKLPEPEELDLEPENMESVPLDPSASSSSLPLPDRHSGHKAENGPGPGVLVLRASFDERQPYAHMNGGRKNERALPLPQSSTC
Summary of the method: (§1)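 Enzyme inhibition was run with ATP at its Km for each kinase. Values are averages of at least two determinations.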

[3] = target: Hepatocyte growth factor receptor (Homo sapiens, UniProt P08581); test: Inhibition of c-Met by HTRF assay; summary of the method: as §1
[4] = Aqueous equilibrium solubility of the compound in 0.01N HCL; assay type: physicochemical
[5] = target: Cyclin-dependent kinase 5 (Homo sapiens, UniProt Q00535); test: Inhibition of CDK5 by HTRF assay; summary of the method: as §1
Sequence of Cyclin-dependent kinase 5 (Q00535 whole entry): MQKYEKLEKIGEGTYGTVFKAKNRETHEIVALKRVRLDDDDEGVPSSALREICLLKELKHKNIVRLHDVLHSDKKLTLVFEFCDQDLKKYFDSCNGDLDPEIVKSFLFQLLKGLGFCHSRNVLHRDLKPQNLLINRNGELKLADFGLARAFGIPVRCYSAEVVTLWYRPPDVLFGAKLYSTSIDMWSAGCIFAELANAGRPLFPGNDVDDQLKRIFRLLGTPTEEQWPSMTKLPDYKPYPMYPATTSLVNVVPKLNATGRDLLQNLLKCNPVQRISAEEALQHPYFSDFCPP

[6] = target: RAC-alpha serine/threonine-protein kinase (Homo sapiens, UniProt P31749); test: Inhibition of PKBalpha by HTRF assay; summary of the method: as §1
Sequence of RAC-alpha serine/threonine-protein kinase (P31749 whole entry): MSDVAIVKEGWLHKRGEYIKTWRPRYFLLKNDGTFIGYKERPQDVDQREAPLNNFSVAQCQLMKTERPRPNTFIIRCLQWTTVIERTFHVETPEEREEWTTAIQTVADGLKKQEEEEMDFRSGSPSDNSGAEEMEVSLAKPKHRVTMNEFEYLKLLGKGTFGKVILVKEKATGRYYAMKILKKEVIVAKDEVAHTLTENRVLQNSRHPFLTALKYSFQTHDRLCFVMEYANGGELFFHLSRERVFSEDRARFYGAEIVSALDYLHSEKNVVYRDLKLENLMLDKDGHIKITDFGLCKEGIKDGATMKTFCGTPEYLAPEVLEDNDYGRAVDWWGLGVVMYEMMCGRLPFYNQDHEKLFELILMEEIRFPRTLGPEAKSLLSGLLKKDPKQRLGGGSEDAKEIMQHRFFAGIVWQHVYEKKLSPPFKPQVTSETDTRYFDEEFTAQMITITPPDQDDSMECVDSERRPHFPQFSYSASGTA

[7] = Volume of distribution at steady state in Sprague-Dawley rat at 0.5 mg/kg, iv and 2 mg/kg, po; assay type: ADME, organism-based; details: in vivo, read-out: Vdss
[8] = target: Tyrosine-protein kinase BTK (Homo sapiens, UniProt Q06187); test: Inhibition of BTK by HTRF assay
Sequence of Tyrosine-protein kinase BTK (Q06187 whole entry): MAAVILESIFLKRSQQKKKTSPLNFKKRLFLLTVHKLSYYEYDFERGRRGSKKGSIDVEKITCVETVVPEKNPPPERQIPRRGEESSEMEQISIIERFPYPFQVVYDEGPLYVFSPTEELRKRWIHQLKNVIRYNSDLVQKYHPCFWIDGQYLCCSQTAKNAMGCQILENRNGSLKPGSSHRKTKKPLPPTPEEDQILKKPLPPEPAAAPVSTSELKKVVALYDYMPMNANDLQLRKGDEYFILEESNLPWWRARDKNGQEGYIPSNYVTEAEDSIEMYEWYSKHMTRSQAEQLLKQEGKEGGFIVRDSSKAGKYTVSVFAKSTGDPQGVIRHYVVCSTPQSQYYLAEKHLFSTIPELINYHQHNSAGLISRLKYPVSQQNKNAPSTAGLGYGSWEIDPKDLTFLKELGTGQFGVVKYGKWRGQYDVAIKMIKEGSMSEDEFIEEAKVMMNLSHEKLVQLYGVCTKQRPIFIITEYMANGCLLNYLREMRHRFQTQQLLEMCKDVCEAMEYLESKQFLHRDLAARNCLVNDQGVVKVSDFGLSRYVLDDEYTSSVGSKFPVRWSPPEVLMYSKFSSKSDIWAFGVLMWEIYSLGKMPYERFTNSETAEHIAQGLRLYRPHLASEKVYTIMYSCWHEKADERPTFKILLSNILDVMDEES

[9] = target: Serine/threonine-protein kinase PLK1 (Homo sapiens, UniProt P53350); test: Inhibition of PLK1 by HTRF assay; summary of the method: as §1
Sequence of Serine/threonine-protein kinase PLK1 (P53350 whole entry): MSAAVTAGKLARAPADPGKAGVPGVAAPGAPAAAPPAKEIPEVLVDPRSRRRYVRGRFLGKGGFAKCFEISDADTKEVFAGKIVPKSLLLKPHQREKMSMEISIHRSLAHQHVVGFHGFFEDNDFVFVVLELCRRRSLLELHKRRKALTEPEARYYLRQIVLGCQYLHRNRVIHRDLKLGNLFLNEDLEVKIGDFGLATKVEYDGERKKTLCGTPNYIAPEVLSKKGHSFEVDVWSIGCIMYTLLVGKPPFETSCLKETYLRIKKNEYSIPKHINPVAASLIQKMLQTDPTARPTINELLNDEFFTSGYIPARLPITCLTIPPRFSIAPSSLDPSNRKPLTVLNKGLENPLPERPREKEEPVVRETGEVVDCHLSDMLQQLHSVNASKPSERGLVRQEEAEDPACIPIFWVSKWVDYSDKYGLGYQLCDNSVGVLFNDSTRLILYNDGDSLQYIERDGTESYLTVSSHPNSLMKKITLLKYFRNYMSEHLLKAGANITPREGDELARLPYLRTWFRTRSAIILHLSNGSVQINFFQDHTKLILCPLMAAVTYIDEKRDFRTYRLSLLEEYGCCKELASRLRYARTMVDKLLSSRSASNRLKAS

[10] = Intrinsic clearance in rat liver microsomes at 1 uM after up to 40 mins; assay type: ADME, Microsome
[11] = Half life in Sprague-Dawley rat at 0.5 mg/kg, iv and 2 mg/kg, po; assay type: ADME, organism-based; details: in vivo
[12] = target: T1, Tyrosine-protein kinase JAK3 (Homo sapiens, UniProt P52333); test: Inhibition of Jak3 by HTRF assay; summary of the method: as §1
T1 sequence (P52333 whole entry): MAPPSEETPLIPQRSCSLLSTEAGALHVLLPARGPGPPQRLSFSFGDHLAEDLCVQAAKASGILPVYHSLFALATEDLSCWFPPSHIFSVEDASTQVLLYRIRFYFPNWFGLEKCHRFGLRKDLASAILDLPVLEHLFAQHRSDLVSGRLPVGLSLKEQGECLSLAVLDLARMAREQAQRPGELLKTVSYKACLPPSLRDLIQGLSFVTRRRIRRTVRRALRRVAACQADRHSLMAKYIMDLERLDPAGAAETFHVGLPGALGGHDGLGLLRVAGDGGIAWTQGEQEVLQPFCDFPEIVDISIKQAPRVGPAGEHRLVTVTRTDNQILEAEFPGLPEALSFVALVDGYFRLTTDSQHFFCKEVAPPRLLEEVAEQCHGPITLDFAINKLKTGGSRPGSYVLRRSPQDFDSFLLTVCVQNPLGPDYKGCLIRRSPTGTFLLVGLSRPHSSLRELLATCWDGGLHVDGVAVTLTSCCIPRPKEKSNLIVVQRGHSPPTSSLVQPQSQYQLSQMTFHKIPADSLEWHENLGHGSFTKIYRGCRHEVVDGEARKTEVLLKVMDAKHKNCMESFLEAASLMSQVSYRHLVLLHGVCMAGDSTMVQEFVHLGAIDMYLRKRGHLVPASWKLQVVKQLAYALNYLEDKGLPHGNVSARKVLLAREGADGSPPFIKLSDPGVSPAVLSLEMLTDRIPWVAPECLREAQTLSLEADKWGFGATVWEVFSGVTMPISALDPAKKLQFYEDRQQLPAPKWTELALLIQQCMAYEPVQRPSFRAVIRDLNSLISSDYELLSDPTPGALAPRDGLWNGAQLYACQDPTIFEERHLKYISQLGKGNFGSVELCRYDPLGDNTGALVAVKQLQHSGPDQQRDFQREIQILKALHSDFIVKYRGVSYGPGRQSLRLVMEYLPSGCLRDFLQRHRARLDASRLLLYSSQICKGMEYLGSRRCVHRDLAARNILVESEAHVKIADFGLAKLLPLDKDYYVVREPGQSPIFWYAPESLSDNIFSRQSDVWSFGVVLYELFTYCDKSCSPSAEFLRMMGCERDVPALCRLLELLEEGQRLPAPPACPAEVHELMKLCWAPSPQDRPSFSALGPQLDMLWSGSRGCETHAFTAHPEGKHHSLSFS

[13] = target: Tyrosine-protein kinase ABL1 (Homo sapiens, UniProt P00519, T315I); test: Inhibition of Abl T315I mutant by HTRF assay; summary of the method: as §1
[14] = target: Cyclin-dependent kinase 1 (Homo sapiens, UniProt P06493); test: Inhibition of CDK1 by HTRF assay; summary of the method: as §1
Sequence of Cyclin-dependent kinase 1 (P06493 whole entry): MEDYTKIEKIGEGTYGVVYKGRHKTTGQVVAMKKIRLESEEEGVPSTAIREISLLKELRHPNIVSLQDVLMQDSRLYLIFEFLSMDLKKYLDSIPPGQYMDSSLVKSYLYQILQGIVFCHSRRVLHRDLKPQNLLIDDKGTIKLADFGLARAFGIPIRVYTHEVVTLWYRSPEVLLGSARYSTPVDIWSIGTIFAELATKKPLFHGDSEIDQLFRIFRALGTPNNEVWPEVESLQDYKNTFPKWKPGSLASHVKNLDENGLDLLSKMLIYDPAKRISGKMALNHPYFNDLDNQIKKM

[15] = target: Vascular endothelial growth factor receptor 2 (Homo sapiens, UniProt P35968); test: Inhibition of KDR by HTRF assay; summary of the method: as §1
[16] = target: Macrophage colony-stimulating factor 1 receptor (Homo sapiens, UniProt P07333); test: Inhibition of c-Fms by HTRF assay; summary of the method: as §1
Angiopoietin-1 receptor = Angiopoietin-1 receptor (Homo sapiens, UniProt Q02763); test: Inhibition of Tie-2 by HTRF assay; summary of the method: as §1
[17] = target: Aurora kinase A (Homo sapiens) (UniProt O14965); test: Inhibition of aurora A autophosphorylation in human HeLa cells at 0.313 uM after 3 hrs by Western blotting
Sequence of Aurora kinase A (Homo sapiens) (O14965 whole entry): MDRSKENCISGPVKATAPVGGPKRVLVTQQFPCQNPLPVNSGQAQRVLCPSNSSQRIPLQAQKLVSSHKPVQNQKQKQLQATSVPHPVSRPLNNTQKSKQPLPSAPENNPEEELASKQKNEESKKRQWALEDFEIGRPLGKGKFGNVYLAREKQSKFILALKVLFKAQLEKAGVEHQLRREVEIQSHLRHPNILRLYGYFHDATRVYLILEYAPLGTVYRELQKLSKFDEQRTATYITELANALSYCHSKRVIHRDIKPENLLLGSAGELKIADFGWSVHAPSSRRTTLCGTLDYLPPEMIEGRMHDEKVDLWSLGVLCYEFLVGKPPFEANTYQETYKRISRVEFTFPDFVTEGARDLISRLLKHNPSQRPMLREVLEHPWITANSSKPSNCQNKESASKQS

Plasma [18] = test: Drug level in human COLO205 cells xenografted in CD1 mouse plasma at 50 mg/kg, po after 3 to 6 hrs; assay type: ADME, organism-based, COLO 205; parameters: dose 50 mg/kg, route oral; details: in vivo
Summary of the method: (§2)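 COLO 205 xenograft-bearing mice received a single 50 mg/kg oral dose (N = 12 per group). Plasma was sampled at 3, 6 and 24 h (N = 4 per time point) and analyzed for drug concentration. Results are reported as mean ± SD.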

HeLa = test: Induction of morphological changes in human HeLa cells at […] after 48 hrs using DAPI staining by microscopic analysis
Aurora kinase B [19] = target: T2, Aurora kinase B (Homo sapiens, UniProt Q96GD4); test: Inhibition of aurora B in human HeLa cells assessed as increase of >= 4N DNA level at 0.313 uM after 24 hrs using Hoechst staining by flow cytometry; assay type: cell-based
T2 sequence (Q96GD4 whole entry): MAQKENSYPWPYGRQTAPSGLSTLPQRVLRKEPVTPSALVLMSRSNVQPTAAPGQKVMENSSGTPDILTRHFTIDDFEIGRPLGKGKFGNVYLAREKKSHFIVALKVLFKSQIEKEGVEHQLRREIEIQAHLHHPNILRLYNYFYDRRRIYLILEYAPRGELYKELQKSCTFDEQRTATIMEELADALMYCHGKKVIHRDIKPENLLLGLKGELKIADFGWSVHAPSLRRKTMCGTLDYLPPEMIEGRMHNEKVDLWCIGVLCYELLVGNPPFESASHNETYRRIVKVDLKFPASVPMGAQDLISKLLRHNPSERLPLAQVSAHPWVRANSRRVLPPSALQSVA
Summary of the method: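 In the 24 h DNA ploidy assay, HeLa cells were exposed to compound for 24 h. The read-out was accumulation of cells with ≥4N DNA content relative to control. For the single-concentration test, cells were treated at 0.313 μM, and p-histone H3 Ser10 and DNA content (2N/4N/8N) were read by flow cytometry. The ploidy read-out gave an EC50.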

Aurora kinase B [20] = target: T2, Aurora kinase B; test: Inhibition of aurora B autophosphorylation in human HeLa cells at 0.313 uM after 3 hrs by Western blotting
Plasma [21] = test: Fraction unbound in mouse plasma at 10 uM after 6 hrs by ultrafiltration; assay type: ADME, cell-free
[22] = target: RAC-beta serine/threonine-protein kinase (Homo sapiens, UniProt P31751); test: Inhibition of PKBbeta by HTRF assay; summary of the method: as §1
Sequence of RAC-beta serine/threonine-protein kinase (P31751 whole entry): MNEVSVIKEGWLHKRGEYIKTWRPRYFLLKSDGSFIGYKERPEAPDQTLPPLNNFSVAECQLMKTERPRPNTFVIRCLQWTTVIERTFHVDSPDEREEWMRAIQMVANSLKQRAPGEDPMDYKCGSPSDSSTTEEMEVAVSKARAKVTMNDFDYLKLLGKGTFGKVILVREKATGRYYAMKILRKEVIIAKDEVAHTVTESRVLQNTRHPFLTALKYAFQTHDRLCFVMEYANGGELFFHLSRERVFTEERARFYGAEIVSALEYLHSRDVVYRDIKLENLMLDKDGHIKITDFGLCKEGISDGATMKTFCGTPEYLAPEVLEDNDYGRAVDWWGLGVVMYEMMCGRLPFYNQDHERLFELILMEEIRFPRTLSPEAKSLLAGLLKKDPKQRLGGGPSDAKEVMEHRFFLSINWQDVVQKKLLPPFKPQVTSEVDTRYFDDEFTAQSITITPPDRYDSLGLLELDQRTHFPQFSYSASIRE

[23] = Drug level in human COLO205 cells xenografted in CD1 mouse plasma at 50 mg/kg, po after 24 hrs; assay type: ADME, organism-based, COLO 205; parameters: dose 50 mg/kg, route oral; summary of the method: as §2
Plasma [24] = test: Fraction unbound in mouse plasma at 10 uM after 24 hrs by ultrafiltration; assay type: ADME, cell-free

IC50 [2] [µM]	solubility thermodynamic [4] [µg/mL]	IC50 [5] [µM]	IC50 [6] [µM]	IC50 [8] [µM]	IC50 [9] [µM]	IC50 [12] [µM]	Structure (SMILES)	other results
> 1	5 (≈ 10.2 µM)	> 1	> 1	> 1	> 1	> 1	CNc1nccc(-c2cccnc2Oc2ccc(NC(=O)c3ccccc3Nc3ccccc3)cc2)n1	clearance [1]: 60 mL/min/kg; IC50 [3]: > 1 µM; Vd [7]: 4.8 L/kg; microsomal CLint at 1 µM [10]: 663 µL/min/mg; half-life [11]: 2.8 h; IC50 [13]: > 1 µM; IC50 [14]: > 1 µM
> 8	–	> 8	> 8	–	> 8	> 8	CNc1nccc(-c2cccnc2Oc2ccc(NC(=O)c3cccc(C(F)(F)F)c3)cc2C)n1	IC50 [15]: 3.27 µM; IC50 [16]: 1.58 µM; IC50 (Angiopoietin-1 receptor): 0.63 µM
> 25	> 200	> 25	> 25	> 25	> 25	> 25	CNc1nccc(-c2cccnc2Oc2ccc(Nc3nnc(-c4ccc(F)cc4)c4ccccc34)cc2)n1	Activity [17]: Active; Cp (Plasma [18]): >= 20000 ng/ml; Activity (HeLa): Active; Activity (Aurora kinase B [19]): Active; Activity (Aurora kinase B [20]): Active; unbound concentration (Plasma [21]): < 20 ng/mL; IC50 [22]: > 25 µM; concentration at 24 h [23]: 2460 ng/mL; unbound concentration (Plasma [24]): < 2.5 ng/mL
